Measured values reported in ChEMBL document CHEMBL1641414, “Synthesis and pharmacological evaluation of 4-(3,4-dichlorophenyl)-N-methyl-1,2,3,4-tetrahydronaphthalenyl amines as triple reuptake inhibitors” (Bioorg Med Chem, 2011).

Legend:
[1] = molecular target: Sodium-dependent noradrenaline transporter (Homo sapiens, UniProt P23975); assay: Inhibition of [3H]norepinephrine reuptake at human NET expressed in MDCK cells by scintillation counting; assay type: cell-based
[2] = molecular target: Sodium-dependent dopamine transporter (Homo sapiens, UniProt Q01959); assay: Inhibition of [3H]dopamine reuptake at human DAT expressed in CHOK1 cells by scintillation counting; assay type: cell-based, CHO-K1
Sodium-dependent dopamine transporter, sequence (Q01959 whole entry): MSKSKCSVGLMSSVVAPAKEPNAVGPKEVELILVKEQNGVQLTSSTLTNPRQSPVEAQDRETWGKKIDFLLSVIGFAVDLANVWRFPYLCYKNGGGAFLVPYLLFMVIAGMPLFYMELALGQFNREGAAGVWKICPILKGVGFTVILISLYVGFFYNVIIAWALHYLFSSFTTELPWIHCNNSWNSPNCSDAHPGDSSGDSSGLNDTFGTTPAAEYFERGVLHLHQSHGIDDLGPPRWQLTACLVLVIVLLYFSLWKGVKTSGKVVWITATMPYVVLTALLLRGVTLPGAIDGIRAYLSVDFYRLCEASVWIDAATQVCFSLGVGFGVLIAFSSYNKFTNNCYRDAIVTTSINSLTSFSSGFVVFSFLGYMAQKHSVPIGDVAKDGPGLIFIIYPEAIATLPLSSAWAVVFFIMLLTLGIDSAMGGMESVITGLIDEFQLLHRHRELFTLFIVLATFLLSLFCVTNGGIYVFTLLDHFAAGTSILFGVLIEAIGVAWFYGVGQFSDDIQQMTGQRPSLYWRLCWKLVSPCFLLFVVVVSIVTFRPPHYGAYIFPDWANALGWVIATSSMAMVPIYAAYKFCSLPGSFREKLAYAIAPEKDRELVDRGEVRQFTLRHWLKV

[3] = Half life in human liver microsome; assay type: ADME; conditions: liver microsomes
In short: (§1)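 Microsomal stability and CYP inhibition were run by a contract laboratory under its standard protocols. Stability was measured in human and mouse liver microsomes and reported as t1/2 in min. Midazolam was the reference substrate for CYP3A4.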

[4] = Half life in mouse liver microsome; assay type: ADME; conditions: liver microsomes; in short: as §1
[5] = molecular target: Cytochrome P450 2C9 (Homo sapiens, UniProt P11712); assay: Inhibition of CYP2C9; assay type: ADME; in short: as §1
Cytochrome P450 2C9, sequence (P11712 whole entry): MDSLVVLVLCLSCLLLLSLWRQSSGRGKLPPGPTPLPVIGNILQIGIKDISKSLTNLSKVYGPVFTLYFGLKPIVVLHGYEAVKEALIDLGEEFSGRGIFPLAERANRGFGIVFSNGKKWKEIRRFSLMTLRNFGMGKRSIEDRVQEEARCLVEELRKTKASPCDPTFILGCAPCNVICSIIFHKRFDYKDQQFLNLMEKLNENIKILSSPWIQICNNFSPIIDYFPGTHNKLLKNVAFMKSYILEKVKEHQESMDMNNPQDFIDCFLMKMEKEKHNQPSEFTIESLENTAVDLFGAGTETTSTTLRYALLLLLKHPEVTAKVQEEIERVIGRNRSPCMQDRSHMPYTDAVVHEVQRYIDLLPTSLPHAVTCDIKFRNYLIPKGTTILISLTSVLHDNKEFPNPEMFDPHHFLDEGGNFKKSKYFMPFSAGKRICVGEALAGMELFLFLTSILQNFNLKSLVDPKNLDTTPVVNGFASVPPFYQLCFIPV

[6] = molecular target: Cytochrome P450 2D6 (Homo sapiens, UniProt P10635); assay: Inhibition of CYP2D6; assay type: ADME; in short: as §1
Cytochrome P450 2D6, sequence (P10635 whole entry): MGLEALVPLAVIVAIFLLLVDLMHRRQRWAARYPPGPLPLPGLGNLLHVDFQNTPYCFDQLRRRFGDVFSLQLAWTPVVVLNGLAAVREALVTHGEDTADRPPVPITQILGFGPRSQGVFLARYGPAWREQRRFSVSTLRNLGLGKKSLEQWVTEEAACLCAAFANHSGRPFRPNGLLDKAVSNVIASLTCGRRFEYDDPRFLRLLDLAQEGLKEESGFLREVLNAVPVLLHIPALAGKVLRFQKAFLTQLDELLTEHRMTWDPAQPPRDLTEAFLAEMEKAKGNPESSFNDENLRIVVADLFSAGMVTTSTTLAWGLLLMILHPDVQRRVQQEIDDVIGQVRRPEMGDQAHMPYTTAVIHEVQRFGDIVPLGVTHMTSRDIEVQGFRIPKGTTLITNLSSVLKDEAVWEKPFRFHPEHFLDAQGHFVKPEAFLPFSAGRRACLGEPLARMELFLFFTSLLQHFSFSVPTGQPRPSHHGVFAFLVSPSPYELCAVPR

[7] = molecular target: Cytochrome P450 2C19 (Homo sapiens, UniProt P33261); assay: Inhibition of CYP2C19; assay type: ADME
Cytochrome P450 2C19, sequence (P33261 whole entry): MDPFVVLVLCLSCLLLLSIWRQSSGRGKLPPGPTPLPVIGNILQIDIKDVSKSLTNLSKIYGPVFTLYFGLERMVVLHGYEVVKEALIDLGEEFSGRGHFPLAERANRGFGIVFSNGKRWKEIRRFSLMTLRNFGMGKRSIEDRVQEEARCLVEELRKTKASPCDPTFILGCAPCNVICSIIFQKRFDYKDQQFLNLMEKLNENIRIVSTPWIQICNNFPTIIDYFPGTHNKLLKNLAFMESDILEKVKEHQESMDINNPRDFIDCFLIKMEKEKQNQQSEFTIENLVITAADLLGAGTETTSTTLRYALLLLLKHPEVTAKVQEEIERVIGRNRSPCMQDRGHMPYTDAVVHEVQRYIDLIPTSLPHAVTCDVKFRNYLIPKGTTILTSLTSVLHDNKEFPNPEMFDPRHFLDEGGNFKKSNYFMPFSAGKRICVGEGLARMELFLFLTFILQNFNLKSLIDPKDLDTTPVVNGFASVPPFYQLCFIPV

[8] = molecular target: Cytochrome P450 3A4 (Homo sapiens, UniProt P08684); assay: Inhibition of CYP3A4; assay type: ADME; in short: as §1
Cytochrome P450 3A4, sequence (P08684 whole entry): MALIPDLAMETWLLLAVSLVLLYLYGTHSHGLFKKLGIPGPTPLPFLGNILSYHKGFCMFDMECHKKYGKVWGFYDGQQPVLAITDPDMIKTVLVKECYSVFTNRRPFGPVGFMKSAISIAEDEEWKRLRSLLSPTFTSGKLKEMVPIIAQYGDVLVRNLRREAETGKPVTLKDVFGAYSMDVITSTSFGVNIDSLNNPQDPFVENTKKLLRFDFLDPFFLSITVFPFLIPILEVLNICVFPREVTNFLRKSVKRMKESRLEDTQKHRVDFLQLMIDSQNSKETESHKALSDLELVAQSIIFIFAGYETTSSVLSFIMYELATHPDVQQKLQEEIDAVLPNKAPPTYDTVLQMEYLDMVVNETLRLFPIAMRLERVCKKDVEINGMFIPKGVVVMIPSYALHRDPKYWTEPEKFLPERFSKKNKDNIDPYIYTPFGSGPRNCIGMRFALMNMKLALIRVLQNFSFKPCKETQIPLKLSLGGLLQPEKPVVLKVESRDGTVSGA

[9] = molecular target: Voltage-gated inwardly rectifying potassium channel KCNH2 (Homo sapiens, UniProt Q12809); assay: Inhibition of human ERG
Voltage-gated inwardly rectifying potassium channel KCNH2, sequence (Q12809 whole entry): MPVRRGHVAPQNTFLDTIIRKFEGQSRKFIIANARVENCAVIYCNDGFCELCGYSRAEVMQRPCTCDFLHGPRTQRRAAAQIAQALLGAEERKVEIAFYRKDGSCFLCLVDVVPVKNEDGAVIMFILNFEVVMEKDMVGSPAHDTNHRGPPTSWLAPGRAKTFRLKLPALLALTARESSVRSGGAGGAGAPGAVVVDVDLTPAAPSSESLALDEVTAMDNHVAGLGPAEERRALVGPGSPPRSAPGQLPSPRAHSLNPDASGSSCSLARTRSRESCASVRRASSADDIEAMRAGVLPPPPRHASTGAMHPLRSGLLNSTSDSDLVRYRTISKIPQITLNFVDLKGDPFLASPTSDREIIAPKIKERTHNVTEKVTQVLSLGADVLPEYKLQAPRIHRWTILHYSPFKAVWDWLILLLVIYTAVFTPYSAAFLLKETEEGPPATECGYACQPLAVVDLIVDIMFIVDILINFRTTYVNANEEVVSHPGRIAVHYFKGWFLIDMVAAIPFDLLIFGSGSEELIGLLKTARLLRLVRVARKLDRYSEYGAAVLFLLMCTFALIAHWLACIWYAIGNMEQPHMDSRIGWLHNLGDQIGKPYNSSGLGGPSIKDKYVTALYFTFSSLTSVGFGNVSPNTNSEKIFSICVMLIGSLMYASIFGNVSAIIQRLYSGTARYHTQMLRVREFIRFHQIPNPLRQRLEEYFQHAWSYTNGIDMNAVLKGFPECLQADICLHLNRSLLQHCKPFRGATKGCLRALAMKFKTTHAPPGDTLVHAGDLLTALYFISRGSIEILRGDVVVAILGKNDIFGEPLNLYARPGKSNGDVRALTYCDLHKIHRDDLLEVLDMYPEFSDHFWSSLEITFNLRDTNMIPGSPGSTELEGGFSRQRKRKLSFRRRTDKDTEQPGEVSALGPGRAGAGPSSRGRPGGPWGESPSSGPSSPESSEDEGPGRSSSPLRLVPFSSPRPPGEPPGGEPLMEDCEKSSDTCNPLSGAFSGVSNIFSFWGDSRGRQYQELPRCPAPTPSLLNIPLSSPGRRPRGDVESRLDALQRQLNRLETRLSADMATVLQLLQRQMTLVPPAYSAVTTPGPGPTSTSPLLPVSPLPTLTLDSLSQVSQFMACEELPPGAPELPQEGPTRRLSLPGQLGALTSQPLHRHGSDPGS

[10] = tested on: Mus musculus; assay: Antidepressant activity in po dosed mouse assessed as decrease in immobility after 120 mins by tail suspension test; assay type: functional, organism-based
In short: (§2)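 Male mice (10–12 per group) dosed orally once, 120 min pretreatment, then suspended by the tail. Immobility recorded automatically for 5 min, scored blind, compared with a vehicle group. One-way ANOVA with post-hoc comparisons, p <0.05 taken as significant.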

[11] = tested on: Mus musculus; assay: Antidepressant activity in mouse assessed as decrease in immobility at 100 mg/kg, po after 120 mins by tail suspension test; assay type: functional; conditions: 2 h; in short: as §2
[12] = tested on: Mus musculus; assay: Antidepressant activity in mouse assessed as decrease in immobility at 10 mg/kg, po after 120 mins by tail suspension test; assay type: functional; conditions: 2 h; in short: as §2
[13] = tested on: Mus musculus; assay: Antidepressant activity in mouse assessed as decrease in immobility at 30 mg/kg, po after 120 mins by tail suspension test; assay type: functional; conditions: 2 h; in short: as §2
[14] = Drug level in mouse plasma at 3 mg/kg, po after 120 mins; assay type: ADME, organism-based; set-up: dose 3 mg/kg, route oral; conditions: read-out: Drug uptake
In short: (§3)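 Male mice given the HCl salt orally at 3, 10 or 30 mg/kg. Plasma and whole brain were sampled from the tail suspension test animals after the 120 min pretreatment. Levels reported as ng/mL for plasma and ng/g for brain.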

[15] = Drug level in mouse plasma at 10 mg/kg, po after 120 mins; assay type: ADME, organism-based; set-up: dose 10 mg/kg, route oral; conditions: read-out: Drug uptake; in short: as §3
[16] = Drug level in mouse plasma at 30 mg/kg, po after 120 mins; assay type: ADME, organism-based; set-up: dose 30 mg/kg, route oral; conditions: read-out: Drug uptake; in short: as §3
[17] = Drug level in mouse whole brain at 3 mg/kg, po after 120 mins; assay type: ADME, organism-based; set-up: dose 3 mg/kg, route oral; conditions: in vivo, 2 h; in short: as §3
[18] = Drug level in mouse whole brain at 10 mg/kg, po after 120 mins; assay type: ADME, organism-based; set-up: dose 10 mg/kg, route oral; conditions: in vivo, 2 h; in short: as §3
[19] = Drug level in mouse whole brain at 30 mg/kg, po after 120 mins; assay type: ADME, organism-based; set-up: dose 30 mg/kg, route oral; conditions: in vivo, 2 h; in short: as §3
[20] = Plasma protein binding in mouse at 3 to 30 mg/kg, po after 120 mins; assay type: ADME, organism-based; set-up: dose 3-30 mg/kg, route oral; conditions: read-out: PPB
[21] = tested on: Brain; assay: fCmax in mouse brain at 3 to 30 mg/kg, po after 120 mins; assay type: ADME, organism-based; set-up: dose 3-30 mg/kg, route oral; conditions: in vivo, 2 h
In short: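 Brain free level estimated from measured brain concentration in the tail suspension test animals, corrected by mouse plasma protein binding.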

[22] = tested on: Mus musculus; assay: Neurotoxicity in mouse assessed as effect on locomotor activity at 3 to 30 mg/kg, po; assay type: toxicity, organism-based; set-up: dose 3-30 mg/kg, route oral; conditions: in vivo
In short: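 Mice pretreated orally with vehicle or compound, returned to the home cage, then placed individually in locomotor cages with infrared photocell beams. Horizontal and vertical activity monitored in 5 min intervals for up to 60 min; the first 5 min were assessed at 10 and 30 mg/kg. One-way ANOVA, p <0.05.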

[23] = Ratio of drug level in whole brain to plasma of mouse at 30 mg/kg, po after 120 mins; assay type: ADME, organism-based; set-up: dose 30 mg/kg, route oral; conditions: read-out: BPR
In short: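 Male mice were dosed orally once with the HCl salt at 3, 10 and 30 mg/kg, with a 120 min pretreatment before the 5 min tail suspension test. There were 10–12 mice per group. Afterwards, whole brain (ng/g) and plasma (ng/mL) samples were taken from the tested animals to give the brain-to-plasma ratio.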

Sodium-dependent noradrenaline transporter, sequence (P23975 whole entry): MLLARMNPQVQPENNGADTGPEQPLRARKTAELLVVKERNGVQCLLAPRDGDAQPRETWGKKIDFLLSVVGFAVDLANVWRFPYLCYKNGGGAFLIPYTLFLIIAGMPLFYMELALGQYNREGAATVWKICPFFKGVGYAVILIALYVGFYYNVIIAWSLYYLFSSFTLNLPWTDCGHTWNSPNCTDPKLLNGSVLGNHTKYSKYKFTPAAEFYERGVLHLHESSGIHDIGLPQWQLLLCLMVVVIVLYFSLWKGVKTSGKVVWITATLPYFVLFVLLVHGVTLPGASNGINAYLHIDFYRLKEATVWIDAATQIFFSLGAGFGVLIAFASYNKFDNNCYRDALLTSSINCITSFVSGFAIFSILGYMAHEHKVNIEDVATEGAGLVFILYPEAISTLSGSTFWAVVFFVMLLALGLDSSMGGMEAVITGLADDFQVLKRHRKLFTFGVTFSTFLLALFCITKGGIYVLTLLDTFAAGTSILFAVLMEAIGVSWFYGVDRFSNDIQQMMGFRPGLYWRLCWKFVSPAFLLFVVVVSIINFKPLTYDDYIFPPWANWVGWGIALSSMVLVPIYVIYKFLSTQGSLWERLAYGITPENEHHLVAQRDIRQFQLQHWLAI

Row | SMILES | IC50 [1] | IC50 [2] | half-life [3] | half-life [4] | IC50 [5] | IC50 [6] | IC50 [7] | IC50 [8] | other results
1 | CNC[C@H]1Cc2ccccc2[C@@H](c2ccc(Cl)c(Cl)c2)C1 | 372 nM | 484 nM |  |  |  |  |  |  | 
2 | CN[C@H]1CCc2ccccc2[C@@H]1c1ccc(Cl)c(Cl)c1 | 766 nM | 91 nM | 106 min | 101 min | > 10 µM | 8 nM |  |  | 
3 | CN(C)[C@H]1Cc2ccccc2[C@@H](c2ccc(Cl)c(Cl)c2)C1 | 98 nM | 319 nM |  |  |  |  |  |  | 
4 | CNC[C@@H]1Cc2ccccc2[C@H](c2ccc(Cl)c(Cl)c2)C1 | 210 nM | 111 nM | > 300 min | > 300 min | > 25 µM | 154 nM | 6.02 µM | > 25 µM | IC50 [9]: 2000 nM
5 | CNC[C@H]1Cc2ccccc2[C@H](c2ccc(Cl)c(Cl)c2)C1 |  |  | > 300 min | > 300 min | > 25 µM | 41 nM | 7.69 µM | 20.1 µM | IC50 [9]: 1610 nM
6 | CN[C@H]1Cc2ccccc2[C@H](c2ccc(Cl)c(Cl)c2)C1 |  |  | > 300 min | > 300 min | > 25 µM | 67 nM | > 25 µM | > 25 µM | 
7 | N[C@@H]1Cc2ccccc2[C@H](c2ccc(Cl)c(Cl)c2)C1 | 855 nM | 894 nM |  |  |  |  |  |  | 
8 | N[C@@H]1Cc2ccccc2[C@@H](c2ccc(Cl)c(Cl)c2)C1 | 731 nM | 408 nM |  |  |  |  |  |  | 
9 | CN[C@H]1Cc2ccccc2[C@@H](c2ccc(Cl)c(Cl)c2)C1 |  |  | > 300 min | > 300 min | > 25 µM | 2780 nM | 10.1 µM | 17.1 µM | IC50 [9]: 1600 nM; inhibition [10]: Dose-dependent effect; inhibition in vivo at 100 mg/kg [11]: 30%; inhibition in vivo at 10 mg/kg [12]: 21%; inhibition in vivo at 30 mg/kg [13]: 50%; concentration at 2 h [14]: 96 ng/mL; concentration at 2 h [15]: 164 ng/mL; concentration at 2 h [16]: 344 ng/mL; Drug uptake [17]: 2830 ng; Drug uptake [18]: 6021 ng; Drug uptake [19]: 13571 ng; fraction unbound at 2 h [20]: 0.01; fCmax [21]: 440 nM; Activity [22]: Non-toxic
10 | CN[C@H]1CC[C@@H](c2ccc(Cl)c(Cl)c2)c2ccccc21 [SERTRALINE] |  |  | > 120 min |  | > 10 µM | 1400 nM | 0.31 µM |  | 
11 | CN[C@@H]1CCc2ccccc2[C@H]1c1ccc(Cl)c(Cl)c1 | 1640 nM | 212 nM | 95 min | 20 min | > 10 µM | 57 nM |  |  | 
12 | CN(C)C[C@@H]1Cc2ccccc2[C@H](c2ccc(Cl)c(Cl)c2)C1 (racemic) | 565 nM | 332 nM |  |  |  |  |  |  | 
13 | NCC[C@H]1Cc2ccccc2[C@@H](c2ccc(Cl)c(Cl)c2)C1 |  | 50 nM | > 300 min | > 300 min | > 25 µM | 13800 nM | 1.64 µM | > 25 µM | IC50 [9]: 1510 nM
14 | CN[C@@H]1CCc2ccccc2[C@@H]1c1ccc(Cl)c(Cl)c1 | 112 nM | 559 nM | 55 min | 55 min | 7.6 µM | 33 nM |  |  | 
15 | CN[C@@H]1Cc2ccccc2[C@H](c2ccc(Cl)c(Cl)c2)C1 |  | 281 nM | > 300 min | > 300 min | > 25 µM | 20 nM | > 25 µM | > 25 µM | IC50 [9]: 5270 nM
16 | CNCCCN1c2ccccc2CCc2ccccc21 [DESIPRAMINE] |  |  |  |  |  |  |  |  | Kp at 2 h [23]: 40
17 | NCC[C@@H]1Cc2ccccc2[C@H](c2ccc(Cl)c(Cl)c2)C1 |  | 32 nM | > 300 min | > 300 min | > 25 µM | 265 nM | 3.76 µM | > 25 µM | IC50 [9]: 13100 nM
18 | CN[C@H]1CCc2ccccc2[C@H]1c1ccc(Cl)c(Cl)c1 | 7260 nM | 1620 nM | 55 min | 6 min | > 10 µM | 495 nM |  |  | 
19 | CN(C)[C@@H]1Cc2ccccc2[C@@H](c2ccc(Cl)c(Cl)c2)C1 | 174 nM | 176 nM |  |  |  |  |  |  | 
20 | CN[C@@H]1Cc2ccccc2[C@@H](c2ccc(Cl)c(Cl)c2)C1 |  | 62 nM | > 300 min | 120 min | > 25 µM | 1160 nM | 5.26 µM | > 25 µM | IC50 [9]: 2320 nM
21 | CNC[C@@H]1Cc2ccccc2[C@@H](c2ccc(Cl)c(Cl)c2)C1 | 126 nM | 103 nM | > 300 min | 93 min | > 25 µM | 917 nM | 2.17 µM | > 25 µM | 
22 | CN(C)[C@@H]1Cc2ccccc2[C@H](c2ccc(Cl)c(Cl)c2)C1 | 164 nM | 273 nM |  |  |  |  |  |  | 
23 | CN(C)C[C@H]1Cc2ccccc2[C@H](c2ccc(Cl)c(Cl)c2)C1 (mixture of isomers) | 309 nM | 339 nM |  |  |  |  |  |  | 
24 | N[C@H]1Cc2ccccc2[C@@H](c2ccc(Cl)c(Cl)c2)C1 | 174 nM | 175 nM |  |  |  |  |  |  | 
